Measured values pooled from the literature.
Lines come from different studies, so protocols differ.
Target: Ephrin type-B receptor 4 (EPHB4, Homo sapiens, UniProt P54760)
One construct used (P54760 16-987): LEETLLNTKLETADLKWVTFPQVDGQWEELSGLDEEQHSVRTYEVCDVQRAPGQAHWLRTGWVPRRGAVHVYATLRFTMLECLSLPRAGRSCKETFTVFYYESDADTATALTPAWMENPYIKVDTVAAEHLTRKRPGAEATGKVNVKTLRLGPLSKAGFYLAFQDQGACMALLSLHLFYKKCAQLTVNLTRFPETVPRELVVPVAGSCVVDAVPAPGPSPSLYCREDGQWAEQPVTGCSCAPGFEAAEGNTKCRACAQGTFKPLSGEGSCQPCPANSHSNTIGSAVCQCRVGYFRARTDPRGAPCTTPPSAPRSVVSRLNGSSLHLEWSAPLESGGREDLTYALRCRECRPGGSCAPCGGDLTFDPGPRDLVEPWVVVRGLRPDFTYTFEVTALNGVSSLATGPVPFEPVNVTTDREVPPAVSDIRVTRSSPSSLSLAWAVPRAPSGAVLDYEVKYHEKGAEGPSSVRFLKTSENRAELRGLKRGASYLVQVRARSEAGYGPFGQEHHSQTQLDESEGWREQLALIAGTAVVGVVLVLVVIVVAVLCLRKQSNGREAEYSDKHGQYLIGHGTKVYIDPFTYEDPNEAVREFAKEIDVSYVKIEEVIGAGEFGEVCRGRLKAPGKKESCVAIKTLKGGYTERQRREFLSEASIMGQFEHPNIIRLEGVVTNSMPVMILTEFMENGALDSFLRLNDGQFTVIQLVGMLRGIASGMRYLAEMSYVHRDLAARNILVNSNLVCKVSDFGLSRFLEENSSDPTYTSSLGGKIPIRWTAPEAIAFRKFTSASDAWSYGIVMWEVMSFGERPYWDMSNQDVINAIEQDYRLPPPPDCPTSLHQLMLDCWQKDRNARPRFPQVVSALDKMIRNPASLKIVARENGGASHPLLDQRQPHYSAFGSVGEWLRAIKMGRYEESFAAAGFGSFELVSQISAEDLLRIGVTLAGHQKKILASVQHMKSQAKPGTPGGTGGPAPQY

CN(C)c1nccc(-c2cnn3ncccc23)n1
remaining binding (binding; 1 µM): 100%

O=c1nc(-c2ccccn2)sc2ccccc12
remaining binding (cell-free assay; competition with immobilised ligand; 1 µM): 100%

O=C(c1ccc(Nc2nccc(-c3cc4ccccc4s3)n2)cc1)N1CCC(N2CCCC2)CC1
remaining binding (binding; competition with immobilised ligand; 1 µM): 87%

C[C@H](c1ccc(F)cc1)N(Cc1cccc(C(=O)O)c1)C(=O)c1cnc2ccccc2c1
remaining binding (cell-free assay; competition with immobilised ligand; 1 µM): 100%

F[C@@H]1CCN(c2nccc(-c3cnn4ncccc34)n2)C1
remaining binding (binding; 1 µM): 90%

O=C(NCC1CCOCC1)c1n[nH]cc1NC(=O)c1c(F)cccc1F
remaining binding (binding; competition with immobilised ligand; 1 µM): 100%

FC(F)(F)Oc1cccc(-c2cnc3ccc(-c4ccncc4)nn23)c1
remaining binding (cell-free assay; competition with immobilised ligand; 5 µM): 87%

C[C@H]1CCN(c2nccc(-c3cnn4ncccc34)n2)C1
remaining binding (binding; 1 µM): 100%

COc1ncc2cc3ccccc3nc2c1C#N
remaining binding (cell-free assay; competition with immobilised ligand; 5 µM): 100%

C[C@@H]1CN(c2cc(-c3n[nH]c4ccc(OC5(C)CC5)cc34)ncn2)C[C@H](C)O1
remaining binding (cell-free assay; competition with immobilised ligand; 0.1 µM): 79%

CN(c1nccc(-c2cnn3ncccc23)n1)C1CC1
remaining binding (binding; 1 µM): 100%

CNC(=O)[C@@H]1CC[C@@H](n2c(-c3ccc4cnccc4c3)nc3ccc(C(=O)NCc4cccc(C(N)=O)c4)cc32)C1
remaining binding (binding; competition with immobilised ligand; 1 µM): 100%

CC1=C(C#N)C(c2ccc3c(c2)c(NC(=O)c2ccccc2C)nn3C)C(C#N)=C(C)N1
remaining binding (cell-free assay; competition with immobilised ligand; 1 µM): 97%

c1cnn2ncc(-c3ccnc(N4CCC45COC5)n3)c2c1
remaining binding (binding; 1 µM): 92%

C=CC(=O)N1CCC(C(=O)NCC(=O)N2CCN(c3nc(-c4cnc(N)nc4C(F)F)nc(N4CCOCC4)n3)CC2)CC1
remaining binding (binding; competition with immobilised ligand; 1 µM): 100%

O=C(NCCCN1CCOCC1)c1ccc(Nc2ncc(Cl)c(-c3ccc(Cl)s3)n2)cc1
remaining binding (binding; competition with immobilised ligand; 1 µM): 91%

COc1cnc(Nc2cccc(S(N)(=O)=O)c2)nc1N1CCN(c2ccccc2)C(=O)C1
remaining binding (binding; competition with immobilised ligand; 1 µM): 100%

Cc1cc(C)c(-n2ccn3nc(-c4cccnc4)cc23)cc1NC(=O)c1cc(C#N)cc(S(F)(F)(F)(F)F)c1
remaining binding (cell-free assay; competition with immobilised ligand; 0.1 µM): 99.6%

Cc1cnc(Nc2ccc(C(=O)N3CCC(N4CCCC4)CC3)cc2)nc1-c1cc2ccccc2s1
remaining binding (binding; competition with immobilised ligand; 1 µM): 27%

CCC(=O)N[C@H]1CC[C@@H](C(=O)N(C)c2ccc(-c3nc4ccccc4o3)cc2)C1
remaining binding (cell-free assay; competition with immobilised ligand; 1 µM): 73%

CN(C)c1nccc(-c2cnc3ncccn23)n1
remaining binding (binding; 1 µM): 100%
